Compound activity (PubChem BioAssay)
Many of the other results were omitted from the sample, so hits are more common in it than they were.
CHOP inh: CHOP inhibition in unfolded protein response; 220,000 tested, 3.8% active; inhibition, % at 10 µM; CHO-K1 CHOP-promoter luciferase, tunicamycin-induced, 15-18 h;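 active means compounds that reduced the stress-induced luciferase reporter signal by more than about 70% of percent inhibition, limit read from the data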;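 further: 0% = tunicamycin plus vehicle and 100% = wells without tunicamycin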
XBP1 UPR activ: activators of adaptive arm of unfolded protein response (XBP1) | CHO-XBP1 luciferase reporter, IRE1-XBP1 UPR activation, luminescence; percent of tunicamycin response, DMSO as zero | activation, % at 20 µM | 330,000 tested, 0.33% active | AID 463104;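 active means versus positive control, 20 µM dose yields 30% or more activation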;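 further: 100% = tunicamycin at 10 µg/mL and 0% = DMSO only wells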
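Signal: luciferase luminescence; Assay system: CHO-XBP1 luciferase reporter cells; Amount: one thousand reporter cells per well; Dosing: 20 µM single concentration, DMSO 1%; Benchmarks: high control tunicamycin 10 µg/mL final, low control DMSO vehicle only; Schedule: 6 h compound exposure at 37 °C, 5% CO2; Evaluation: percent activation relative to tunicamycin reference.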
UPR CHOP act: apoptotic UPR (CHOP) activation | CHO-CHOP luciferase reporter, luminescence; percent of tunicamycin response over DMSO baseline | 330,000 tested, 0.34% active | AID 449763 | activation, % at 10 µM;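 active means at 10 µM dose, activation of 40% or more, normalized to positive control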;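 further: 100% = tunicamycin at 10 µg/mL and 0% = DMSO alone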
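Evaluation: % reporter activation, DMSO baseline versus tunicamycin full activation; System: CHO-CHOP luciferase reporter cell line; Input: 500 cells/well; Incubation: 6 h compound treatment, 37 °C; Measured by: Steady-Glo luciferase luminescence; Dosing: one dose, 10 µM in 0.5% DMSO; Buffer or medium: F12 medium, 10% FBS; Benchmarks: positive tunicamycin 10 µg/mL, negative DMSO alone.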
GAA850 FXN act: frataxin GAA850 promoter activation | HEK293 lucGAA850 FXN promoter luciferase reporter, 24 h; percent of 10 µM SAHA response | activation, % at 6 µM | 360,000 tested, 0.56% active;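 active means activation above the average of all compounds screened plus 3 SD, cutoff fixed separately per campaign, cut at about 7.5% in these data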;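 further: 0% = DMSO wells and 100% = 10 µM SAHA wells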
CHOP confirm: confirmation of CHOP induction inhibitors; shares compounds with CHOP inh; CHO-CHOP promoter luciferase reporter, tunicamycin-induced, luminescence; inhibition, % at 10 µM; 2,100 tested, 45% active;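 active means mean of three repeat readings of reporter signal inhibition above a set limit, cut at about 70% in these data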;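 further: 0% = tunicamycin plus vehicle and 100% = wells lacking tunicamycin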
An asterisk follows results filed as active.

Cc1ccc2nc(/C(C#N)=C/c3ccc(-c4cccc([N+](=O)[O-])c4)o3)[nH]c2c1 was read as CHOP inh 108.0*, GAA850 FXN act 0.2 and CHOP confirm 51.8.
For CCC(=O)N1CCCC(C)(C(=O)Nc2ccc3oc(CC)nc3c2)C1 (configuration not stated) the results were GAA850 FXN act 0.9.
Screening O=C1c2ccccc2C(=O)C12OC2c1ccc(Cl)cc1 (configuration not stated) returned CHOP inh 109.0*, XBP1 UPR activ -4.5, UPR CHOP act 103.1* and CHOP confirm -21.2.
Screening CCCCCCN1C[C@H](n2cc(COC(=O)c3ccccc3)nn2)[C@@H](O)C[C@@H]1c1ccc(C)cc1 returned GAA850 FXN act 1.4.
Screening Cc1ccc(/C=N/NC(=O)CCCOc2ccc(Cl)cc2Cl)cc1 returned CHOP inh 99.6*, XBP1 UPR activ -0.6, UPR CHOP act -0.2, GAA850 FXN act -2.7 and CHOP confirm 105.6*.
CC(C)Nc1ncnc2c1ncn2[C@H]1CN(Cc2ccc3c(c2)OCO3)C[C@@H](CO)O1 was read as GAA850 FXN act 1.1.
For CCCCCCCC(=O)NNC(=O)c1c(O)c2ccccc2[nH]c1=O the results were CHOP inh 70.5*, XBP1 UPR activ 1.0, UPR CHOP act 0.2 and GAA850 FXN act -0.7.
Screening CN(C)C(=O)c1cccc(-c2cnc3c(NC=O)cc(-c4ccc(N(C)C)cc4)cn23)c1 returned GAA850 FXN act 0.6.
COc1ccccc1NCC(=O)N/N=C(\C)c1ccc(Br)s1 was read as CHOP inh 98.2*, XBP1 UPR activ 0.2, UPR CHOP act 1.9, GAA850 FXN act 0.9 and CHOP confirm 39.9.
`COC(=O)N/N=C/c1ccc(-c2cc(Cl)ccc2Cl)o1` gave CHOP inh -31.8, XBP1 UPR activ -1.9, UPR CHOP act -0.2 and GAA850 FXN act 1.6.
CC1CCN(C(=O)CCC(=O)Nc2ccc([N+](=O)[O-])cc2)CC1 was read as GAA850 FXN act 0.6.
Cc1c(CN2CCC(CO)(CCOc3ccccc3)CC2)[nH]c2c(Cl)cccc12 was read as CHOP inh 105.4*, XBP1 UPR activ 22.5, UPR CHOP act 1.7, GAA850 FXN act 2.6 and CHOP confirm 71.1*.
For COc1ccc(S(=O)(=O)N2CCC(C(=O)NCCC(=O)NCc3ccccn3)CC2)cc1 the results were GAA850 FXN act -0.5.
`O=c1c(Cl)c(Cl)cnn1Cc1nnc(-c2ccccc2Br)o1` gave CHOP inh 104.2*, XBP1 UPR activ -6.7, UPR CHOP act -8.4, GAA850 FXN act -6.3 and CHOP confirm 122.1*.
Screening O=C(CCl)Nc1ccc(N=Nc2ccccc2)cc1 returned CHOP inh 102.5*, GAA850 FXN act -0.4 and CHOP confirm 9.1.
Screening CC1(C(=O)Nc2ccc3c(c2)OCCO3)CCN1C(=O)Cc1ccc(-c2ccccc2)cc1 (configuration not stated) returned GAA850 FXN act -4.7.
`O=[N+]([O-])c1cc(Cl)ccc1Sc1cccc2cccnc12` gave CHOP inh 50.6, XBP1 UPR activ 3.3, UPR CHOP act 0.4 and GAA850 FXN act 2.3.
O=C1c2cccc3c([N+](=O)[O-])ccc(c23)C(=O)N1Cc1cccnc1 was read as CHOP inh 109.5*, GAA850 FXN act 0.6 and CHOP confirm -202.9.
`COCCNC(=O)c1ccccc1NC(=O)c1ccccc1N(C)S(=O)(=O)c1ccc(C)cc1` gave CHOP inh 21.7, XBP1 UPR activ 2.2, UPR CHOP act 1.3 and GAA850 FXN act 2.9.
`CC1NC(=O)c2cc3ccccc3cc2-n2c1nc1cc(Cl)ccc1c2=O` (configuration not stated) gave GAA850 FXN act 0.0.
For CC(=O)Nc1cc(-c2ccc(N3CCN(C)CC3)cc2)cn2c(-c3ccc(S(C)(=O)=O)cc3)cnc12 the results were GAA850 FXN act 0.5.
COCCNC(=O)C[C@@H]1C[C@H]2c3cc(NC(=O)Nc4ccc(F)cc4)ccc3O[C@H]2[C@H](CO)O1 was read as GAA850 FXN act -2.4.
For COc1ccc(NC(=O)c2cc(-c3cc(C)cc(C)c3O)n[nH]2)cc1Cl the results were CHOP inh 103.5*, XBP1 UPR activ 2.5, UPR CHOP act -0.3, GAA850 FXN act -1.3 and CHOP confirm 102.0*.
`COCCCNC(=O)c1ccc2sc(C3=C[C@@H](O)[C@@H](O)[C@@H](CO)O3)nc2c1` gave GAA850 FXN act 1.4.
Screening CCOC(=O)C1=C(N)c2ccccc2CC1C(C)C (configuration not stated) returned CHOP inh 99.6*, XBP1 UPR activ -3.3, UPR CHOP act -1.0, GAA850 FXN act 1.0 and CHOP confirm 13.8.
O=C1C2C=CC=CC2=NC(=S)N1CCN1CCC(=C(c2ccc(F)cc2)c2ccc(F)cc2)CC1 (configuration not stated) was read as CHOP inh -1.2.
`COCCn1c(=S)[nH]c2cc(C(=O)NC3CCCC(C)C3C)ccc2c1=O` (configuration not stated) gave GAA850 FXN act 2.5.
`CCC1CCc2c(sc(N)c2C(N)=O)C1` (configuration not stated) gave CHOP inh 25.3, XBP1 UPR activ -3.5, UPR CHOP act -1.8 and GAA850 FXN act 0.8.
Screening Cc1ccccc1Cn1nc(C)c(NC(=O)c2noc3c2CC(C(C)(C)C)CC3)c1C (configuration not stated) returned CHOP inh 31.7, XBP1 UPR activ -1.8, UPR CHOP act 0.6 and GAA850 FXN act -0.2.
Screening Cc1ccc(C(=O)ONc2ccc(N=NC(=O)c3ccccc3O)cc2)cc1 returned CHOP inh 103.2*, XBP1 UPR activ -0.9, UPR CHOP act -1.0, GAA850 FXN act 3.9 and CHOP confirm 21.9.
For COC(=O)C(CCSC)NS(=O)(=O)c1ccc(Cl)cc1 (configuration not stated) the results were CHOP inh -13.2, XBP1 UPR activ 5.4, UPR CHOP act -2.7 and GAA850 FXN act 1.9.
Screening Cc1ccc(-c2nn(C)c(=O)c3ccccc23)cc1CNC(=O)Cn1nc(-c2ccccc2)c2ccccc2c1=O returned CHOP inh 97.2* and CHOP confirm 78.5*.
For Cc1ccccc1C(=O)Nc1sc(C)c(C)c1C(=O)c1ccccc1 the results were CHOP inh 58.3, XBP1 UPR activ 0.9, UPR CHOP act 0.2 and GAA850 FXN act 2.0.
O=C(CCN1CCOCC1)Nc1c(-c2ccccc2)c2cc(Br)ccc2[nH]c1=O was read as CHOP inh -5.7, XBP1 UPR activ -0.7, UPR CHOP act -2.6 and GAA850 FXN act 0.5.
Screening O=[N+]([O-])c1ccc(N/N=C/c2c[nH]c3ccccc23)c(S(=O)(=O)Nc2ccc(Cl)cc2)c1 returned CHOP inh 106.4*, XBP1 UPR activ -1.1, UPR CHOP act -1.3, GAA850 FXN act 0.2 and CHOP confirm 60.6.
